Reference: ChEMBL document CHEMBL5376013, “Design, synthesis and biological evaluation of novel morpholinopyrimidine-5-carbonitrile derivatives as dual PI3K/mTOR inhibitors” (RSC Med Chem, 2024)

Key:
Assay type in all cases: functional
Conditions in all cases: read-out: GI
U-251 = test: Antitumor activity against human U-251 cells assessed as growth inhibition at 10 uM relative to control
Outline: (§1)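 Drug exposure 48 h at 37 °C, 5% CO2. Adherent cells fixed with cold TCA (10% final), suspension cells with TCA (16% final). Stained with 0.4% SRB in 1% acetic acid, dissolved in 10 mM Tris, A515. Growth relative to time-zero and untreated control.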

SNB-75 = test: Antitumor activity against human SNB-75 cells assessed as growth inhibition at 10 uM relative to control; outline: as §1
SK-MEL-2 = test: Antitumor activity against human SK-MEL-2 cells assessed as growth inhibition at 10 uM relative to control
Outline: (§2)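 After drug addition, plates were incubated 48 h at 37 °C under 5% CO2. Adherent cells were fixed with cold TCA (10% final, 60 min, 4 °C) and suspension cells with 16% final TCA. Staining used 0.4% SRB in 1% acetic acid, solubilized in 10 mM trizma, read at A515. Percent growth was calculated from time-zero, control and treated absorbances.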

UO-31 = test: Antitumor activity against human UO-31 cells assessed as growth inhibition at 10 uM relative to control; outline: as §1
SW-620 = test: Antitumor activity against human SW-620 cells assessed as growth inhibition at 10 uM relative to control; outline: as §1
HCT-15 = test: Antitumor activity against human HCT-15 cells assessed as growth inhibition at 10 uM relative to control; outline: as §2
IGROV-1 = test: Antitumor activity against human IGROV-1 cells assessed as growth inhibition at 10 uM relative to control; outline: as §2
BT-549 = test: Antitumor activity against human BT-549 cells assessed as growth inhibition at 10 uM relative to control; outline: as §2
SK-MEL-5 = test: Antitumor activity against human SK-MEL-5 cells assessed as growth inhibition at 10 uM relative to control; outline: as §1
MCF7 = test: Antitumor activity against human MCF7 cells assessed as growth inhibition at 10 uM relative to control; outline: as §2
K562 = test: Antitumor activity against human K562 cells assessed as growth inhibition at 10 uM relative to control; outline: as §2
CAKI-1 = test: Antitumor activity against human CAKI-1 cells assessed as growth inhibition at 10 uM relative to control; outline: as §2
MOLT-4 = test: Antitumor activity against human MOLT-4 cells assessed as growth inhibition at 10 uM relative to control; outline: as §2
HT-29 = test: Antitumor activity against human HT-29 cells assessed as growth inhibition at 10 uM relative to control; outline: as §2
NCI-H226 = test: Antitumor activity against human NCI-H226 cells assessed as growth inhibition at 10 uM relative to control; outline: as §2
KM12 = test: Antitumor activity against human KM12 cells assessed as growth inhibition at 10 uM relative to control; outline: as §2
HCC 2998 = test: Antitumor activity against human HCC 2998 cells assessed as growth inhibition at 10 uM relative to control; outline: as §2
RPMI-8226 = test: Antitumor activity against human RPMI-8226 cells assessed as growth inhibition at 10 uM relative to control; outline: as §2
SF-539 = test: Antitumor activity against human SF-539 cells assessed as growth inhibition at 10 uM relative to control; outline: as §2
786-0 = test: Antitumor activity against human 786-0 cells assessed as growth inhibition at 10 uM relative to control; outline: as §2
OVCAR-8 = test: Antitumor activity against human OVCAR-8 cells assessed as growth inhibition at 10 uM relative to control; outline: as §2
CCRF-CEM = test: Antitumor activity against human CCRF-CEM cells assessed as growth inhibition at 10 uM relative to control; outline: as §2
T47D = test: Antitumor activity against human T47D cells assessed as growth inhibition at 10 uM relative to control; outline: as §1
MDA-MB-435 = test: Antitumor activity against human MDA-MB-435 cells assessed as growth inhibition at 10 uM relative to control; outline: as §2
OVCAR-5 = test: Antitumor activity against human OVCAR-5 cells assessed as growth inhibition at 10 uM relative to control; outline: as §2
A549 = test: Antitumor activity against human A549 cells assessed as growth inhibition at 10 uM relative to control; outline: as §2
OVCAR-3 = test: Antitumor activity against human OVCAR-3 cells assessed as growth inhibition at 10 uM relative to control; outline: as §2
NCI-H522 = test: Antitumor activity against human NCI-H522 cells assessed as growth inhibition at 10 uM relative to control; outline: as §2
SK-MEL-28 = test: Antitumor activity against human SK-MEL-28 cells assessed as growth inhibition at 10 uM relative to control; outline: as §1
HOP-62 = test: Antitumor activity against human HOP-62 cells assessed as growth inhibition at 10 uM relative to control; outline: as §2
NCI-H23 = test: Antitumor activity against human NCI-H23 cells assessed as growth inhibition at 10 uM relative to control; outline: as §2
MDA-MB-231 = test: Antitumor activity against human MDA-MB-231 cells assessed as growth inhibition at 10 uM relative to control; outline: as §2
NCI-H322M = test: Antitumor activity against human NCI-H322M cells assessed as growth inhibition at 10 uM relative to control; outline: as §2
NCI-H460 = test: Antitumor activity against human NCI-H460 cells assessed as growth inhibition at 10 uM relative to control; outline: as §2
Hs-578T = test: Antitumor activity against human Hs-578T cells assessed as growth inhibition at 10 uM relative to control; outline: as §2
RXF 393 = test: Antitumor activity against human RXF 393 cells assessed as growth inhibition at 10 uM relative to control; outline: as §2
HCT-116 = test: Antitumor activity against human HCT-116 cells assessed as growth inhibition at 10 uM relative to control; outline: as §2
COLO 205 = test: Antitumor activity against human COLO 205 cells assessed as growth inhibition at 10 uM relative to control; outline: as §2
SNB-19 = test: Antitumor activity against human SNB-19 cells assessed as growth inhibition at 10 uM relative to control; outline: as §1
SR = test: Antitumor activity against human SR cells assessed as growth inhibition at 10 uM relative to control; outline: as §1
Malme-3M = test: Antitumor activity against human Malme-3M cells assessed as growth inhibition at 10 uM relative to control; outline: as §2
EKVX = test: Antitumor activity against human EKVX cells assessed as growth inhibition at 10 uM relative to control; outline: as §2
MDA-MB-468 = test: Antitumor activity against human MDA-MB-468 cells assessed as growth inhibition at 10 uM relative to control; outline: as §2
SN12C = test: Antitumor activity against human SN12C cells assessed as growth inhibition at 10 uM relative to control; outline: as §1
HL-60 = test: Antitumor activity against human HL-60 cells assessed as growth inhibition at 10 uM relative to control; outline: as §2
LOX IMVI = test: Antitumor activity against human LOX IMVI cells assessed as growth inhibition at 10 uM relative to control; outline: as §2

**Q.** What does the source list for N#Cc1c(-c2ccc(Cl)cc2)[nH]c(=S)[nH]c1=O?
**A.** inhibition of growth at 10 µM (U-251): < 1%; inhibition of growth at 10 µM (SNB-75): 14.7%; inhibition of growth at 10 µM (SK-MEL-2): < 1%; inhibition of growth at 10 µM (UO-31): 10.2%; inhibition of growth at 10 µM (SW-620): < 1%; inhibition of growth at 10 µM (HCT-15): < 1%; inhibition of growth at 10 µM (IGROV-1): < 1%; inhibition of growth at 10 µM (BT-549): < 1%; inhibition of growth at 10 µM (SK-MEL-5): < 1%; inhibition of growth at 10 µM (MCF7): < 1%; inhibition of growth at 10 µM (K562): < 1%; inhibition of growth at 10 µM (CAKI-1): < 1%; inhibition of growth at 10 µM (MOLT-4): < 1%; inhibition of growth at 10 µM (HT-29): < 1%; inhibition of growth at 10 µM (NCI-H226): < 1%; inhibition of growth at 10 µM (KM12): < 1%; inhibition of growth at 10 µM (HCC 2998): < 1%; inhibition of growth at 10 µM (RPMI-8226): < 1%; inhibition of growth at 10 µM (SF-539): < 1%; inhibition of growth at 10 µM (786-0): < 1%; inhibition of growth at 10 µM (OVCAR-8): < 1%; inhibition of growth at 10 µM (CCRF-CEM): < 1%; inhibition of growth at 10 µM (T47D): < 1%; inhibition of growth at 10 µM (MDA-MB-435): < 1%; inhibition of growth at 10 µM (OVCAR-5): 33.4%; inhibition of growth at 10 µM (A549): < 1%; inhibition of growth at 10 µM (OVCAR-3): < 1%; inhibition of growth at 10 µM (NCI-H522): < 1%; inhibition of growth at 10 µM (SK-MEL-28): < 1%; inhibition of growth at 10 µM (HOP-62): < 1%; inhibition of growth at 10 µM (NCI-H23): < 1%; inhibition of growth at 10 µM (MDA-MB-231): < 1%; inhibition of growth at 10 µM (NCI-H322M): < 1%; inhibition of growth at 10 µM (NCI-H460): < 1%; inhibition of growth at 10 µM (Hs-578T): < 1%; inhibition of growth at 10 µM (RXF 393): < 1%; inhibition of growth at 10 µM (HCT-116): < 1%; inhibition of growth at 10 µM (COLO 205): < 1%; inhibition of growth at 10 µM (SNB-19): < 1%; inhibition of growth at 10 µM (SR): < 1%; inhibition of growth at 10 µM (Malme-3M): < 1%; inhibition of growth at 10 µM (EKVX): < 1%; inhibition of growth at 10 µM (MDA-MB-468): < 1%; inhibition of growth at 10 µM (SN12C): < 1%; inhibition of growth at 10 µM (HL-60): < 1%; inhibition of growth at 10 µM (LOX IMVI): < 1%
